The results in this text go back to ChEMBL document CHEMBL2203194, “Phenolic compounds from Caesalpinia sappan heartwood and their anti-inflammatory activity” (J Nat Prod, 2012).

Molecules are shown by their SMILES. Active and inactive are the calls of the source. The calls are words filed in the database; no cut-off is given here.

Data set [1] concerns RAW264.7. The data set can be described thus: Cytotoxicity against mouse RAW264.7 cells at 50 uM incubated for 24 hrs in presence of LPS by MTT assay. To be noted: raw264.7, 24 h. In kind it is cell-based. In outline:
(§1)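 RAW264.7 viability by MTT colorimetric assay after 24 h with compounds at 50 μM, with or without LPS (1 μg/mL).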
Background: Formazan colour is commonly taken as a measure of viable cells.

In data set [2] the test system is RAW264.7. Kind of data set: Antiinflammatory activity in mouse RAW264.7 cells assessed as reduction of LPS-induced IkappaBalpha degradation at 30 uM pre-treated for 30 mins before LPS challenge and measured after 10 mins by immunoblot. Type of data set: functional, cell-based. In outline: (§2)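 30 min pretreatment of RAW264.7 cells with compound, then LPS (1 μg/mL). Lysis in ice-cold Tris-HCl pH 7.5/NP-40 buffer with protease/phosphatase inhibitors. SDS-PAGE, PVDF transfer, skim-milk block, anti-IκB-α antibody, HRP secondary, ECL detection.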

For data set [3], the system named is RAW264.7. The data set can be described thus: Antiinflammatory activity in mouse RAW264.7 cells assessed as reduction of LPS-induced iNOS protein expression pre-treated for 30 mins before LPS challenge for 18 hrs by immunoblot. Type of data set: functional, cell-based. The essentials:
(§3)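 Cells pretreated 30 min with compound (0−10 μM), then LPS 1 μg/mL for 18 h. Total lysates in ice-cold Tris-HCl pH 7.5/NP-40 buffer; 50 μg protein per lane by SDS-PAGE, PVDF, skim-milk block, anti-iNOS and anti-α-tubulin antibodies, HRP secondary, ECL. iNOS densitometry normalized to α-tubulin.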

For data set [4], the system named is RAW264.7. The data set can be described thus: Antiinflammatory activity in mouse RAW264.7 cells assessed as reduction of LPS-induced IkappaBalpha resynthesis at 30 uM pre-treated for 30 mins before LPS challenge by immunoblot. In kind it is functional, cell-based. The essentials:
as §2

The test system of data set [5] is RAW264.7. Kind of data set: Cytotoxicity against mouse RAW264.7 cells at 50 uM incubated for 24 hrs in absence of LPS by MTT assay. Type of data set: cell-based. To be noted: raw264.7, 24 h. The essentials:
as §1

The test system of data set [6] is RAW264.7. The data set can be described thus: Antiinflammatory activity in mouse RAW264.7 cells assessed as inhibition of LPS-induced TNFalpha production incubated for 24 hrs by ELISA. In kind it is functional, cell-based. To be noted: RAW264.7, 24 h. The essentials:
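RAW264.7 cells (1 × 10^5 cells/well) stimulated with 1 μg/mL LPS for 24 h with test compounds; TNF-α in culture supernatant quantified by ELISA. IC50 relative to vehicle control; mean ± SD of three repeated experiments. Celastrol positive control.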

The nature of data set [7]: Antioxidant activity assessed as nitric oxide free radical scavenging activity by UV-visible spectroscopy. Type of data set: functional. The essentials: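 Compounds in DMSO, made up with MeOH, mixed with 10 mM sodium nitroprusside in PBS; room temperature 150 min. Scavenging % = (control − sample)/control × 100, MeOH blank as control; ascorbic acid standard. IC50, mean ± SD of three experiments.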

For data set [8], the system named is RAW264.7. The data set can be described thus: Antiinflammatory activity in mouse RAW264.7 cells assessed as inhibition of LPS-induced nitric oxide generation incubated for 24 hrs. The conditions noted are these: RAW264.7, 24 h. In kind it is functional, cell-based. In outline:
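Nitrite in supernatant reacted with Griess reagent (sulfanilamide/phosphoric acid plus naphthylethylenediamine), A540 read, calibrated against NaNO2 standard. IC50 versus vehicle control, mean ± SD of three experiments; celastrol positive control.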

Data set [9] concerns RAW264.7. The data set can be described thus: Effect on alpha-tubulin protein expression in mouse RAW264.7 cells up to 10 uM pre-treated for 30 mins before LPS challenge for 18 hrs by immunoblot. Type of data set: functional, cell-based. In outline:
as §3
(A western blot detects proteins with antibodies after separation by electrophoresis.)

For data set [10], the system named is RAW264.7. Kind of data set: Antiinflammatory activity in mouse RAW264.7 cells assessed as reduction of LPS-induced IkappaBalpha degradation at 30 uM pre-treated for 30 mins before LPS challenge and measured after 15 mins by immunoblot. In kind it is functional, cell-based. The essentials: as §2
Data set [11] concerns RAW264.7. The data set can be described thus: Antiinflammatory activity in mouse RAW264.7 cells assessed as reduction of LPS-induced IkappaBalpha degradation at 30 uM pre-treated for 30 mins before LPS challenge and measured after 5 mins by immunoblot. Type of data set: functional, cell-based. In outline:
as §2

In the case of `COc1cc(O)c2c(=O)c(OC)c(-c3ccc(O)c(O)c3)oc2c1`, the Activity entry in the data set with RAW264.7 [1] is “Non-toxic”; in the data set with RAW264.7 [3] it was “Dose-dependent effect”; in the data set on RAW264.7 [5], “Non-toxic”. In addition, the outcome in the data set on RAW264.7 [2], with RAW264.7 [4] and with RAW264.7 [10] was Active. The IC50 – broadly, the point on the concentration scale where inhibition reaches its midpoint – with RAW264.7 [6] amounted to 5.8 µM; in [7], 103 µM; in the data set with RAW264.7 [8], 3.5 µM. Moreover, the outcome in the data set on RAW264.7 [9] was inactive.

`O=C1c2ccc(O)cc2OC[C@@H]1Cc1ccc(O)c(O)c1`: the Activity result in the data set on RAW264.7 [1] and with RAW264.7 [5] was “Non-toxic” each time. Moreover, the IC50 in [7] is 65.3 µM; in the data set on RAW264.7 [8] it was 42.4 µM.

Consider `O=C1c2ccc(O)cc2OC[C@]1(O)Cc1ccc(O)cc1`, for which the Activity result in the data set on RAW264.7 [1] and with RAW264.7 [5] was “Non-toxic” in each case. The figures for the IC50 (in data set [7]; in the data set on RAW264.7 [8]) were 117 µM and above 50 µM, respectively.

Regarding `COc1ccc(-c2oc3cc(O)cc(O)c3c(=O)c2O)cc1OC`, the Activity result with RAW264.7 [1] and with RAW264.7 [5] was “Non-toxic” in each case. Moreover, the IC50 in [7] is 85.3 µM; in the data set with RAW264.7 [8], 35 µM.

Regarding `O=C1C=C[C@]23CC(COC2=C1)Cc1cc(O)c(O)cc13`, the Activity result in the data set with RAW264.7 [1] and in the data set with RAW264.7 [5] was “Non-toxic” each time. For the same compound, the IC50 in data set [7] is 157 µM; in the data set with RAW264.7 [8] it was above 50 µM.

For the compound `O=C1/C(=C/c2ccc(O)cc2)COc2cc(O)ccc21`, the Activity entry in the data set on RAW264.7 [1] and with RAW264.7 [5] was “Non-toxic” each time. In addition, the IC50 in [7] was 95.5 µM; with RAW264.7 [8], above 50 µM.

For `O=C1O[C@H]([C@@H](O)CO)C(O)=C1O` [ASCORBIC ACID], in data set [7], the IC50 is 0.71 µM.

In the case of `COc1cc(C[C@@]2(O)COc3cc(O)ccc3C2=O)ccc1O` [CAESALPINIAPHENOL A], the Activity entry with RAW264.7 [1] and in the data set with RAW264.7 [5] was “Non-toxic” in each case. Besides, the IC50 in data set [7] is 103 µM; in the data set with RAW264.7 [8] it was above 50 µM.

Regarding `O=C1OCC=C1C[C@@]1(O)COc2cc(O)ccc2C1=O` [CAESALPINIAPHENOL B], the Activity entry with RAW264.7 [1] and with RAW264.7 [5] was “Non-toxic” throughout. The IC50 is 95.6 µM in data set [7] and above 50 µM in the data set on RAW264.7 [8].

In the case of `O=C1COc2cc(O)ccc2-c2cc(O)c(O)cc21` [CAESALPINIAPHENOL C], the Activity result in the data set on RAW264.7 [1] and with RAW264.7 [5] was “Non-toxic” each time. Besides, the IC50 in [7] is 86.2 µM; in the data set on RAW264.7 [8], above 50 µM.

Take `O=Cc1ccc(O)cc1O[C@H](O)c1ccc(O)c(O)c1` [CAESALPINIAPHENOL D]: the Activity entry is “Non-toxic” in the data set with RAW264.7 [1], “Dose-dependent effect” in the data set on RAW264.7 [3] and “Non-toxic” in the data set with RAW264.7 [5]. Further, the IC50 is above 50 µM with RAW264.7 [6], 113 µM in data set [7] and 12.2 µM in the data set on RAW264.7 [8]. Further, the result in the data set on RAW264.7 [9] was inactive.

On to `CC1=C(O)C(=O)C=C2C1=CC=C1[C@@]2(C)CC[C@@]2(C)[C@@H]3C[C@](C)(C(=O)O)CC[C@]3(C)CC[C@]12C` [CELASTROL], for which the IC50 with RAW264.7 [6] was 0.8 µM.

Regarding `O=C1/C(=C/c2ccc(O)c(O)c2)COc2cc(O)ccc21` [SAPPANONE A], the Activity result with RAW264.7 [1] is “Non-toxic”; with RAW264.7 [3], “Dose-dependent effect”; in the data set on RAW264.7 [5], “Non-toxic”. The outcome in the data set with RAW264.7 [11], in the data set with RAW264.7 [4] and in the data set with RAW264.7 [10] was Active. Also, the IC50 in the data set with RAW264.7 [6] stood at 8.3 µM; in data set [7], 96.6 µM; in the data set on RAW264.7 [8], 5.7 µM. In the data set on RAW264.7 [9], the result was inactive.
